RGS4 inh: inhibitors of human RGS4; B-score at 10 µM; P49798; 310,000 tested, 0.45% active; AID 463165; HEK293 M3R/RGS4 inducible, Fluo-4 calcium flux; active compounds read high; triggered by carbachol at its EC20;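 active means B-score, a plate-corrected calcium signal, over three deviations above library mean, with baseline fluorescence within five deviations of library mean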;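 further: RGS4 expression induced by doxycycline in cells with stable M3 receptor; B-score is computed from the integrated fluorescence ratio over baseline after carbachol; higher B-score means a larger calcium signal and so more RGS4 inhibition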
Target sequence (P49798 whole entry, looked up): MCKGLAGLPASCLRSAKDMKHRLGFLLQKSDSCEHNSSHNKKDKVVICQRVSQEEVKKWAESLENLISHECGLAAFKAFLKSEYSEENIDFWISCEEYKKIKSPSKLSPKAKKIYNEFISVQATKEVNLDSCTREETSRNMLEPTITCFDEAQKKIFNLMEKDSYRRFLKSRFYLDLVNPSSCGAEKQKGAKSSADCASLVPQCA
MrgX1 antag: antagonists of human MrgX1 receptor; Q96LB2; AID 588676; 310,000 tested, 1.3% active; B-score at 10 µM; MRGX1-HEK293 calcium flux, Fluo-4, BAM8-22 antagonism; active compounds read low;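 active means calcium-response B-score plate-corrected more than 3 library SD below zero, starting fluorescence within 5 deviations, no agonist response on first addition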;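 further: peak minus trough fluorescence over baseline after final BAM8-22 challenge near maximal dose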
Target sequence (Q96LB2 whole entry, looked up): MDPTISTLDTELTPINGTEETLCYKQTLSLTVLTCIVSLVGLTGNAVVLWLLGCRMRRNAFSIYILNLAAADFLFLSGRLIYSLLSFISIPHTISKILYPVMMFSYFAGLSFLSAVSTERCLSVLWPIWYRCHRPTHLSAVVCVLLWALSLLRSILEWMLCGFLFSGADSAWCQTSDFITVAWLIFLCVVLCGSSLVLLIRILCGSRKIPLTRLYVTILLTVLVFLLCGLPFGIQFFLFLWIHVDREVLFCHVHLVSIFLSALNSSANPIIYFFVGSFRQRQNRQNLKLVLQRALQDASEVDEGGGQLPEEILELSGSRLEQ
MrgX1 agonist: activates human MrgX1 receptor signaling | MrgX1-HEK293 cells, Fluo-4 calcium fluorescence, agonist mode; active compounds read high | B-score at 10 µM | 310,000 tested, 0.44% active | AID 588627 | Q96LB2;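 active means calcium response B-score plate-corrected fluorescence ratio at least 3 library SD, with starting fluorescence B-score inside 5 SD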
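times = overnight plating, then 30 min 37 °C plus 30 min room-temperature dye loading | assay system = stable human MrgX1 HEK293 cell line | input = fifteen thousand cells per well | signal = kinetic calcium dye fluorescence, Fluo-4 NW | dosing = compound delivered in addition one of three | read-out = B-scored fluorescence response ratio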
MrgX1 PAM: allosterically activates human MrgX1 receptor signaling; Q96LB2; MrgX1-HEK293, Fluo-4 calcium flux, FDSS; active compounds read high; B-score at 10 µM; 310,000 tested, 0.63% active; AID 588675;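 active means plate-corrected calcium response at least 3 library SD above typical, normal starting fluorescence, not activating the receptor alone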;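 further: compound read alongside a low EC10 to EC30 dose of BAM8-22 agonist; peak minus trough fluorescence over baseline measured at the second addition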
RGS4 pot: RGS4 potentiation or activation. HEK293 M3R/inducible RGS4, carbachol calcium flux Fluo4; active compounds read low. B-score at 10 µM. 310,000 tested, 0.92% active. AID 463111;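 active means B-score of the integrated calcium signal more than 4 SD below the library mean, with starting fluorescence not abnormally high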;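 further: negative B-score means reduced calcium response which marks RGS4 activation or potentiation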
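System: HEK293 FlpIn-TREx cells, stable M3R, doxycycline-inducible RGS4. Timing: overnight RGS4 induction, 30 min dye load 37 °C, 20 min compound RT. Also added: carbachol, ECmax concentration. Measured by: Fluo4 fluorescence kinetic imaging of calcium. Evaluation: integrated calcium ratio converted to B score.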
* = called active by the depositor; i = inactive; . = no result given. Sampled rows, rich in hits. Any-hit rate of the full collection: about 3.5%.

SMILES	RGS4 inh	MrgX1 antag	MrgX1 agonist	MrgX1 PAM	RGS4 pot
CN(Cc1ccc(F)cc1)C(=O)C(Cc1ccccc1)NC(=O)c1ccccc1 (centres undefined)	i	i	i	i	i
Cc1cc(NC(=O)CCN2C(=O)C3C4C=CC(C4)C3C2=O)ccc1Br (centres undefined)	i	i	i	i	i
Cc1ccc(C)c(N2CCN(C(=O)C3CCN(c4nc(C)cc(C)n4)CC3)CC2)c1	i	i	i	i	i
CCn1c(NC(=O)Nc2cccc(C)c2C)cc2sccc21	i	i	i	i	i
O=C(Nc1cccc(C(F)(F)F)c1)N1CCC(c2nc(-c3ccc(F)cc3)no2)CC1	i	i	i	i	-9.3*
CC(=O)Nc1nc(C)c(-c2csc(Nc3cccc(C(C)=O)c3)n2)s1	i	i	i	i	-7.5*
CCC[n+]1c2ccccc2cc2ccccc21	i	i	26*	i	i
CCOC(=O)N1CCN(C(=O)CSc2nnc(Cc3ccccc3)o2)CC1	i	i	i	i	i
Cc1cc(-n2cccn2)ccc1CN1CCN(C2CCCC2)C(CCO)C1 (centres undefined)	i	i	i	i	i
CN1CCN(/N=C/c2c3ccccc3c(Cl)c3ccccc23)CC1	i	i	i	9.3*	i
CCOC(=O)N1CCN(C(=O)C2CC(=O)N(c3ccc(C)cc3)C2)CC1 (centres undefined)	i	i	i	i	i
CCCCN(Cc1ccccc1)C(=O)C1CCC(=O)N(CCc2ccccn2)C1 (centres undefined)	i	i	i	i	i
COc1cccc(COc2ccccc2C2Nc3ccc(Br)cc3C(=O)N2NC(=O)c2ccncc2)c1 (centres undefined)	i	i	i	i	i
CCCC1=NN2C(=N)/C(=C\c3ccc(OCCOc4ccc(NC(C)=O)cc4)c(OC)c3)C(=O)N=C2S1	i	i	i	15*	i
CC(CN(C)C)CN1c2ccccc2CCc2ccccc21 (centres undefined)	i	-4.9*	i	i	i
CCOc1cc(/C=C2/C(=O)ON=C2C)ccc1O	i	i	33*	i	i
C=CCn1ccc(O)c(Cc2ccc(Cl)cc2)c1=O	i	i	i	i	i
COCC(=O)N1CCC(Oc2ccc(C(=O)NCCCC3CCCC3)cc2)CC1	i	i	i	i	i
COc1ccc(S(=O)(=O)N2CCc3ccccc32)cc1C(=O)OCC(=O)c1c(N)n(C)c(=O)n(C)c1=O	i	i	i	i	-9.6*
O=C(COc1ccc(-c2ccccc2)cc1)N1CCN(S(=O)(=O)Cc2ccccc2)CC1	i	i	i	i	i
O=C(NCc1cccnc1)c1ccc(COc2ccccc2Br)cc1	i	i	i	i	i
CC(=O)NCCN=C(C)c1sc2ccccc2c1O	i	i	i	i	i
Cc1ccc(-n2ncc3c(N4CCCC4)ncnc32)c(C)c1	i	i	i	i	i
COC(=O)Cn1c(=NC(=O)c2sc3ccccc3c2Cl)sc2cc(S(N)(=O)=O)ccc21	i	i	i	i	i
Cc1ccc(NC(=O)CCC(=O)NNC(=O)NC2CCCCC2)c(C)c1	i	i	i	i	i
SMILES	RGS4 inh	MrgX1 antag	MrgX1 agonist	MrgX1 PAM	RGS4 pot
Cc1cccc(C(=O)Oc2ccc(/C=N/O)cc2)c1	i	i	i	7.7*	i
CC(=O)c1ccc(-c2ccc(/C=C(/Sc3n[nH]c(C)n3)C(=O)O)o2)cc1	i	-4.8*	i	i	i
CCOc1ccccc1C(=O)Nc1cccc(-c2nnc(-c3ccccc3)o2)c1	i	i	i	i	-7.2*
CCCCN(CCO)c1ncnc2sc(-c3ccccc3)cc12	i	i	i	i	i
COc1ccc(CCNC(=O)/C(C#N)=C2\N=C(NC(=O)c3ccco3)c3ccccc32)cc1	i	-4.7*	i	i	i
CCOc1ccccc1N=Nc1c(C)[nH]n(C(N)=S)c1=O	i	i	i	i	i
CC1=NNC(=O)/C1=C\c1cn(-c2ccccc2)nc1-c1cccs1	i	-6.5*	i	i	i
CC(Oc1ccc(Cl)cc1Cl)C(=O)Nc1ccc(S(=O)(=O)Nc2cnc3ccccc3n2)cc1 (centres undefined)	i	i	i	i	i
CCOC(=O)CC(=O)CSc1nc(C)cc(-c2cccnc2)c1C#N	i	i	i	i	i
CSc1ccc(CN(C)C(=O)c2cccc(S(=O)(=O)NCc3ccccc3)c2)cc1	i	-5.1*	i	i	i
CCc1cccc(C)c1NC(=S)NCCc1c(C)[nH]c2ccc(C)cc12	i	i	i	i	i
Cc1ccc(N2C(=S)SC3CS(=O)(=O)CC32)cc1 (centres undefined)	i	-5.5*	i	i	i
Cc1ccccc1-c1oc(C)c(C)[n+]1[O-]	i	i	i	7.8*	i
CC1CCCCN1CCNC(=O)c1ccc2c(c1)N(Cc1ccccc1F)C(=O)c1ccccc1S2=O (centres undefined)	i	i	i	i	-7.4*
NC(=O)c1sc(=S)n2c1[nH]c(=O)c1sccc12	i	i	i	16*	i
COc1cccc(NC(=O)c2sc3ncn(CC(=O)N4CCN(c5ccccn5)CC4)c(=O)c3c2C)c1	i	i	i	i	i
CCC1=NN2C(=N)/C(=C/c3c(C)nn(-c4ccccc4)c3Cl)C(=O)N=C2S1	i	i	30*	i	i
CCOc1ccc2c(c1)/C(=C(\C(Cl)=C(Cl)Cl)[N+](=O)[O-])N2	i	i	i	i	i
CCOc1ccc(-c2cc(C(=O)Nc3ccc4c(c3)OCCO4)c3ccccc3n2)cc1	i	i	i	i	-7.6*
CCO/C([O-])=N/c1sn[n+](C)c1C	i	-5.3*	i	i	i
COc1cccc2c(=O)c(C(=O)O)c[nH]c12	i	i	i	i	i
Cc1ccc(C(=O)Sc2cccccc2=O)cc1	i	i	49*	i	i
O=C(O)CCC(NC(=O)C1CCCN1C(=O)OCc1ccccc1)C(=O)O (centres undefined)	i	-6.4*	i	i	i
CC(=O)Oc1c(S(=O)(=O)c2ccc(C)cc2)c(C)nn1C(C)(C)C	i	i	i	i	i

Compound activity: PubChem, Johns Hopkins Ion Channel Center
